Reference: ChEMBL document CHEMBL3627690, “Scaffold-Hopping and Structure-Based Discovery of Potent, Selective, And Brain Penetrant N-(1H-Pyrazol-3-yl)pyridin-2-amine Inhibitors of Dual Leucine Zipper Kinase (DLK, MAP3K12)” (J Med Chem, 2015)
Calls of active or inactive are those of the source. The rule behind the calls is not given here.

Tests used:
[1] = target: MAP kinase-activated protein kinase 2 (Homo sapiens) (UniProt P49137); test: Inhibition of MAPKAPK2 (unknown origin) at 1 uM by FRET method
Summary of the method: (§1)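 SelectScreen panel of 58 kinases, each tested at a single 1 µM compound concentration. Read-out was Z′-LYTE FRET of labeled peptide phosphorylation, run by the vendor's protocols, reported as percent inhibition.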

human MDR1 = test: Efflux ratio of permeability across basolateral to apical over apical to basolateral side in MDCK cells transfected with human MDR1 at 5 uM by LC-MS/MS analysis; details: dog
[2] = target: c-Jun N-terminal kinase, JNK (Homo sapiens) (UniProt P45983+P53779+P45984); test: Inhibition of Myc CA-JNK (unknown origin) transfected in HEK293 cells assessed as reduction of phosphorylation of c-Jun at 10 uM incubated for 5 hrs measured by Western blot analysis; assay type: cell-based
Summary of the method: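 HEK293 cells were transfected with constitutively active JNK 24 h before compound treatment. Cells were then exposed to compound for 5 h.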

[3] = target: Serine/threonine-protein kinase MARK2 (Homo sapiens) (UniProt Q7KZI7); test: Inhibition of MARK2 (unknown origin) at 1 uM by FRET method; summary of the method: as §1
[4] = target: Serine/threonine-protein kinase PAK 4 (Homo sapiens) (UniProt O96013); test: Inhibition of PAK4 (unknown origin) at 1 uM by FRET method
Summary of the method: (§2)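 Single-point screen at 1 uM against a panel of 58 representative kinases. Readout was labeled-peptide phosphorylation by FRET (Z′-LYTE), using the vendor's protocols.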

[5] = target: Protein kinase C beta type (Homo sapiens) (UniProt P05771); test: Inhibition of PKCbeta1 (unknown origin) at 1 uM by FRET method; summary of the method: as §2
[6] = target: Serine/threonine-protein kinase PLK1 (Homo sapiens) (UniProt P53350); test: Inhibition of PLK1 (unknown origin) at 1 uM by FRET method; summary of the method: as §2
[7] = target: Non-receptor tyrosine-protein kinase TYK2 (Homo sapiens) (UniProt P29597); test: Inhibition of TYK2 (unknown origin) at 1 uM by FRET method; summary of the method: as §2
[8] = target: Activin receptor type-1B (Homo sapiens) (UniProt P36896); test: Inhibition of ACVR1B (unknown origin) at 1 uM by FRET method; summary of the method: as §1
[9] = target: Cyclin-dependent kinase 1/cyclin B1 (Homo sapiens) (UniProt P06493+P14635); test: Inhibition of CDK1/cyclinB (unknown origin) at 1 uM by FRET method; assay type: protein-complex assay; summary of the method: as §1
[10] = target: CDK8/Cyclin C (Homo sapiens) (UniProt P49336+P24863); test: Inhibition of […]/cyclinC (unknown origin) at 1 uM by FRET method; assay type: protein-complex assay; summary of the method: as §1
[11] = target: Casein kinase II subunit alpha (Homo sapiens) (UniProt P68400); test: Inhibition of CK2alpha1 (unknown origin) at 1 uM by FRET method; summary of the method: as §1
[12] = target: Dual specificity tyrosine-phosphorylation-regulated kinase 3 (Homo sapiens) (UniProt O43781); test: Inhibition of DYRK3 (unknown origin) at 1 uM by FRET method; summary of the method: as §1
[13] = target: Ephrin type-A receptor 2 (Homo sapiens) (UniProt P29317); test: Inhibition of EphA2 (unknown origin) at 1 uM by FRET method; summary of the method: as §1
[14] = target: Mitogen-activated protein kinase 3 (Homo sapiens) (UniProt P27361); test: Inhibition of ERK1 (unknown origin) at 1 uM by FRET method; summary of the method: as §1
[15] = target: Glycogen synthase kinase-3 beta (Homo sapiens, UniProt P49841); test: Inhibition of GSK3beta (unknown origin) at 1 uM by FRET method; summary of the method: as §1
[16] = target: Inhibitor of nuclear factor kappa-B kinase subunit beta (Homo sapiens) (UniProt O14920); test: Inhibition of IKKbeta (unknown origin) at 1 uM by FRET method; summary of the method: as §1
[17] = target: Interleukin-1 receptor-associated kinase 4 (Homo sapiens) (UniProt Q9NWZ3); test: Inhibition of IRAK4 (unknown origin) at 1 uM by FRET method; summary of the method: as §1
[18] = target: Tyrosine-protein kinase JAK3 (Homo sapiens) (UniProt P52333); test: Inhibition of JAK3 (unknown origin) at 1 uM by FRET method; summary of the method: as §1
[19] = target: Vascular endothelial growth factor receptor 2 (Homo sapiens) (UniProt P35968); test: Inhibition of KDR (unknown origin) at 1 uM by FRET method; summary of the method: as §1
[20] = target: Proto-oncogene tyrosine-protein kinase Src (Homo sapiens, UniProt P12931); test: Inhibition of Src (unknown origin) by FRET method
Summary of the method: (§3)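 Biochemical IC50 determination from a 10-point dose-response in an enzymatic Z′-LYTE assay. Labeled-peptide phosphorylation was read by FRET under the vendor's protocols.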

[21] = target: Mitogen-activated protein kinase kinase kinase 9 (Homo sapiens, UniProt P80192); test: Inhibition of MLK1 (unknown origin) by FRET method; summary of the method: as §3
[22] = target: Mitogen-activated protein kinase kinase kinase 11 (Homo sapiens, UniProt Q16584); test: Inhibition of MLK3 (unknown origin) by FRET method; summary of the method: as §3
[23] = Tmax in mouse at 50 mg/kg, po; assay type: ADME, organism-based; details: in vivo
Summary of the method: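 Mice were dosed orally at 50 mg/kg as a methylcellulose suspension. Exposure was sampled over 0–6 h, and free brain concentration was determined at 6 h.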

[24] = AUC (0 to 6 h) in mouse at 50 mg/kg, po; assay type: ADME, organism-based; set-up: dose 50 mg/kg, time < 6 hr, route oral; details: in vivo
Summary of the method: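 C57/Bl6 mice were given a single 50 mg/kg oral dose as an MCT suspension. Plasma was sampled over 0–6 h for Cmax, Tmax and AUC0–6h.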

[25] = target: BDNF/NT-3 growth factors receptor (Homo sapiens, UniProt Q16620); details: 1 uM
Rattus norvegicus = test: Dose normalized free AUC in rat at 0.4 or 1 mg/kg, iv and 1 or 5 mg/kg, po; details: in vivo
HEK293 = test: Effect on total JNK protein level in HEK293 cells transfected with Flag DLK (unknown origin) at 0.1 to 10 uM incubated for 5 hrs by Western blot analysis; details: human, hek293, 5 h

Chain of Non-receptor tyrosine-protein kinase TYK2 (Homo sapiens) (P29597 whole entry): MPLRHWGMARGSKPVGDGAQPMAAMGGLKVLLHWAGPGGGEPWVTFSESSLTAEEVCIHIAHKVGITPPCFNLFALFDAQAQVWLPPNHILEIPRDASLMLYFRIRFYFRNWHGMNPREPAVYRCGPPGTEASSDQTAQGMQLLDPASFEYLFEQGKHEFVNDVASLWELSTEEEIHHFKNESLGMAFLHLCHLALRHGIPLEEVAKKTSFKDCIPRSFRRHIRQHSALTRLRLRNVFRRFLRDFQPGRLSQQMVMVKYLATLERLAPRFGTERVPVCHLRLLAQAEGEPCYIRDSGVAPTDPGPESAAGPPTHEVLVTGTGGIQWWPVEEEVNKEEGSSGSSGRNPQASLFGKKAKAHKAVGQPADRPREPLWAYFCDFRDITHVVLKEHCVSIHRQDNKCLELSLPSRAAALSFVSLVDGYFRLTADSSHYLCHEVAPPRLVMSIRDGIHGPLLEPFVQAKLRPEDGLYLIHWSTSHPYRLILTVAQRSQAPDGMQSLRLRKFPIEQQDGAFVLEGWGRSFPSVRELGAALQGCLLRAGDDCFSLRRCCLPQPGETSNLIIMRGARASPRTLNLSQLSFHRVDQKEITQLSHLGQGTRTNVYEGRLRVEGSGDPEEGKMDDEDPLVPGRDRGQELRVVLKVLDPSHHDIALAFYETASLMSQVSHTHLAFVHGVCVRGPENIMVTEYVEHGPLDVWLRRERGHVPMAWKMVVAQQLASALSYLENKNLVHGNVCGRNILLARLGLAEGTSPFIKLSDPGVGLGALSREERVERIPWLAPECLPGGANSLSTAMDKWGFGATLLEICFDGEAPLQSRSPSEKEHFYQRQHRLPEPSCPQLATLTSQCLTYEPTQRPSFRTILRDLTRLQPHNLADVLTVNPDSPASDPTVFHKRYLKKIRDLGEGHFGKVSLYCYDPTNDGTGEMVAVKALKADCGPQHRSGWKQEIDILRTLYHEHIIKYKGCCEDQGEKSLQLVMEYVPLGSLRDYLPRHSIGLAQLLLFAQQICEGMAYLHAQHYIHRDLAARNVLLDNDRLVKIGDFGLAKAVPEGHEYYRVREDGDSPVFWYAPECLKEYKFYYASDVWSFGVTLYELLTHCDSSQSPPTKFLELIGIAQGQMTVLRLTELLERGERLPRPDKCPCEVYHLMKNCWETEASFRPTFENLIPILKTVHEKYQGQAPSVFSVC
Chain of Activin receptor type-1B (Homo sapiens) (P36896 whole entry): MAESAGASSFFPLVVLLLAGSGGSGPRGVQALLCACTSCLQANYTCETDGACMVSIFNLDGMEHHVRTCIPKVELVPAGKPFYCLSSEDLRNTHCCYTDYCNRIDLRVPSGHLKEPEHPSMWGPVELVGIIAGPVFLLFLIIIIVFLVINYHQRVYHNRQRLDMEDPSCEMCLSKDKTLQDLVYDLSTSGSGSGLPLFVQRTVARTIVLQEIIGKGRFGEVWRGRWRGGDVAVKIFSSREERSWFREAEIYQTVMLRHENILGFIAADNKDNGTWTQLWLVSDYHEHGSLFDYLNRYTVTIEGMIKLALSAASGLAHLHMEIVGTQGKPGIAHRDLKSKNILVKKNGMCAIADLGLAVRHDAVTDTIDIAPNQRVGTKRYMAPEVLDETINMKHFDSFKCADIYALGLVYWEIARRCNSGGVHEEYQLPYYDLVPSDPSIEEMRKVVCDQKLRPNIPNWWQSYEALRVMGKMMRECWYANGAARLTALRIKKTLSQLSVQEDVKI
Chain of Serine/threonine-protein kinase MARK2 (Homo sapiens) (Q7KZI7 whole entry): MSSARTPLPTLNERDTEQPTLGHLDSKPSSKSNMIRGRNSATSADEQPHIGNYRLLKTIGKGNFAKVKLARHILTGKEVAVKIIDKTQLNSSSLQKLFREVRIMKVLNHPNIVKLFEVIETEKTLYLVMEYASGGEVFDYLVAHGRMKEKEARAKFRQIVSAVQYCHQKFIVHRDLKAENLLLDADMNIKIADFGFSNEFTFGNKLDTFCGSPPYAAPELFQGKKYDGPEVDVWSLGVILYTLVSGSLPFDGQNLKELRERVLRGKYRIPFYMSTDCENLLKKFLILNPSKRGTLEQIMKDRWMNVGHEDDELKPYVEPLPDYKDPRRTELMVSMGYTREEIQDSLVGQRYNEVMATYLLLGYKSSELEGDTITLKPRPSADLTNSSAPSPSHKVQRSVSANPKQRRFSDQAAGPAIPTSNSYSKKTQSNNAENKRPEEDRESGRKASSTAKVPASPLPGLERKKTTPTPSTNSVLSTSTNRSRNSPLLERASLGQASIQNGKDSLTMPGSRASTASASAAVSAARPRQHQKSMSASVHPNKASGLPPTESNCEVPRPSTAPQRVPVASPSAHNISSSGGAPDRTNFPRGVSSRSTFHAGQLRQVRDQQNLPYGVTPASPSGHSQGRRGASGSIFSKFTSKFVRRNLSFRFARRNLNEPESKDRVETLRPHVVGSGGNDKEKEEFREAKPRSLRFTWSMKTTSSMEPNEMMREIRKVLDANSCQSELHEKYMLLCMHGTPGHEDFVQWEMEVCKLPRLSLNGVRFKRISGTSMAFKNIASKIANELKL
Chain of Interleukin-1 receptor-associated kinase 4 (Homo sapiens) (Q9NWZ3 whole entry): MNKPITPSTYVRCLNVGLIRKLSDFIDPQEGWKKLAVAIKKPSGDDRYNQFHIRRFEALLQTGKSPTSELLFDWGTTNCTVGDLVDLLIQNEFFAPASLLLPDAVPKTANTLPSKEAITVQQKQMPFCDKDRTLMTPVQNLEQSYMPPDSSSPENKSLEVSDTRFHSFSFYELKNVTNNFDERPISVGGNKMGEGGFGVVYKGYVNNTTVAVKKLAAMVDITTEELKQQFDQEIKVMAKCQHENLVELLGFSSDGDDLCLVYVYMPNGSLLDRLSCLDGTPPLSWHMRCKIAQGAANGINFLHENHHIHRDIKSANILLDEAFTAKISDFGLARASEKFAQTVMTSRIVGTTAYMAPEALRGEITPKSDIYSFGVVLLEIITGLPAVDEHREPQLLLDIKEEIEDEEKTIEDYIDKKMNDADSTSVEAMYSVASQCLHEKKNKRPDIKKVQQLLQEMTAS
Chain of Glycogen synthase kinase-3 beta (P49841 whole entry, looked up): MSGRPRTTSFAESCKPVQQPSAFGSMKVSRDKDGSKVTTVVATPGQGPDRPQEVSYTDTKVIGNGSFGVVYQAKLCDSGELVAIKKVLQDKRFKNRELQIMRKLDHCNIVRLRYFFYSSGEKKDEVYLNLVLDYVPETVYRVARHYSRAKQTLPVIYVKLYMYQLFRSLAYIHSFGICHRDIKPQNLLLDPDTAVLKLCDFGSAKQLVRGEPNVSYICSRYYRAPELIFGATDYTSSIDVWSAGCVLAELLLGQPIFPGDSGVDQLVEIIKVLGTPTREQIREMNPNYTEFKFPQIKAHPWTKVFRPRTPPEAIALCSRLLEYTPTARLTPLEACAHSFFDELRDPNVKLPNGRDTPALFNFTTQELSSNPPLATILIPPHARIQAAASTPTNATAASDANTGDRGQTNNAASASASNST
Chain of Casein kinase II subunit alpha (Homo sapiens) (P68400 whole entry, looked up): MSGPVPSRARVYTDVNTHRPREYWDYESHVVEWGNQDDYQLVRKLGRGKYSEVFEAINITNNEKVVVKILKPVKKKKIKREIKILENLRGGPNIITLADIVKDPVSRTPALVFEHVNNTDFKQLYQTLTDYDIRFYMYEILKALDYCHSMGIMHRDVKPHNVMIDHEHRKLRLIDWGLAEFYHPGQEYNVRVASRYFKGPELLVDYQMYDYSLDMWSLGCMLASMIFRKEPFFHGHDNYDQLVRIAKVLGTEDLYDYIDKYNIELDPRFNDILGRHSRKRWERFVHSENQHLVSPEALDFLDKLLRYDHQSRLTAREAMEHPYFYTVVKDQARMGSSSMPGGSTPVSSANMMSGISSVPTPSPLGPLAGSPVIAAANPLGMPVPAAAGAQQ
Chain of Mitogen-activated protein kinase kinase kinase 11 (Q16584 whole entry): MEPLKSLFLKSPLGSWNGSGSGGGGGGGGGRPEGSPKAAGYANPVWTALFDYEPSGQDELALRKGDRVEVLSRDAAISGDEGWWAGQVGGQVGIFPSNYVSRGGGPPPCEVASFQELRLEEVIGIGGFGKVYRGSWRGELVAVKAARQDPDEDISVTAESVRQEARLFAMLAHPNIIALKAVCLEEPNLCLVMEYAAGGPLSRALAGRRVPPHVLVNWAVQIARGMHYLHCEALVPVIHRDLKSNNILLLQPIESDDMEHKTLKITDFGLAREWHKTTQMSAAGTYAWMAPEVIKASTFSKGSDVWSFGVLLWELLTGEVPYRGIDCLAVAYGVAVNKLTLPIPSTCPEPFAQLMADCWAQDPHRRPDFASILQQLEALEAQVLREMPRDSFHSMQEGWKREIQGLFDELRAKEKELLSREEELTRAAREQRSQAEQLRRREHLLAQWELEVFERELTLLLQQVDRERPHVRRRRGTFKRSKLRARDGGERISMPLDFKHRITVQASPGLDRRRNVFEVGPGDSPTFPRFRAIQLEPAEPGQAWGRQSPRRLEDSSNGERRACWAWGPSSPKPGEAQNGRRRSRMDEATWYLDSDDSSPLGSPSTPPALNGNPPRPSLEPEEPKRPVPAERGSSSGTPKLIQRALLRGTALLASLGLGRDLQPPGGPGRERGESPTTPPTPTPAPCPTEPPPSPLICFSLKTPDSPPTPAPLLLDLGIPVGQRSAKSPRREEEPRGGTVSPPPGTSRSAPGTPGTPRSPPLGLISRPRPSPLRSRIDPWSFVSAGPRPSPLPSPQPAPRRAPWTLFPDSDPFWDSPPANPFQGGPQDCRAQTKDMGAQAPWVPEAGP
Chain of Mitogen-activated protein kinase 3 (Homo sapiens) (P27361 whole entry): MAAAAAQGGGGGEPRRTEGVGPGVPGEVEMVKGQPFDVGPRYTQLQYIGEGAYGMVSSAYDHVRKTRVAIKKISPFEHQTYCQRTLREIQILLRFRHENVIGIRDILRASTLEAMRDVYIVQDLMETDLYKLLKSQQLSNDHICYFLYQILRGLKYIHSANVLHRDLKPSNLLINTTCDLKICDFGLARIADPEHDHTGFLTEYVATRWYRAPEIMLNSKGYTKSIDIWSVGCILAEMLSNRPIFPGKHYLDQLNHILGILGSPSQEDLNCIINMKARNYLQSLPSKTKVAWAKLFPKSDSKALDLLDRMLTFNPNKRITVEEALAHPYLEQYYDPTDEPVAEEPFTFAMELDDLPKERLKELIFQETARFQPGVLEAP

## N#Cc1ccnc(Nc2cc(C3CCN(C4COC4)CC3)n(C3CCCC3)n2)c1
[1]
  inhibition: 6.7%
Human MDR1
  efflux ratio at 5 µM: 1.4
[2]
  inhibition: inactive
[3]
  inhibition: 3%
[4]
  inhibition: 48%
[5]
  inhibition: 15.9%
[6]
  inhibition: 7.3%
[7]
  inhibition: 25.6%
[8]
  inhibition: 7.1%
[9]
  inhibition: 13.5%
[10]
  inhibition: 11.6%
[11]
  inhibition: 1.3%
[12]
  inhibition: 0.3%
[13]
  inhibition: 23%
[14]
  inhibition: 0.6%
[15]
  inhibition: 58.6%
[16]
  inhibition: 5.4%
[17]
  inhibition: 19.5%
[18]
  inhibition: 12.5%
[19]
  inhibition: 5.2%
[20]
  IC50: 1.01 µM
[21]
  IC50: > 10 µM
[22]
  IC50: > 10 µM
[23]
  Tmax: 15 min
[24]
  AUC(0-t) at 6 h: 15.8 µM·h
[25]
  inhibition: 50.5%
Rattus norvegicus
  fAUC/dose: 0.03 kg·h/L
HEK293
  Activity: Non-toxic
